Results on 15 molecules are retold here after ChEMBL document CHEMBL4808214, “Structure-activity relationship studies in substituted sulfamoyl benzamidothiazoles that prolong NF-κB activation” (Bioorg Med Chem, 2021).

The subject of data set [1] is BMDC. The data set can be described thus: Activation of NF-kappaB in mouse BMDC cells assessed as enhanced IL-12 production in the presence of LPS at 5 uM measured by ELISA relative to control. It counts as cell-based. As to conditions: filed as activator. The method in brief: (§1)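 THP-1 cells and BMDCs from the femurs and tibias of C57BL/6 mice were treated overnight with compound (5 μM) or vehicle (0.5% DMSO), with or without LPS at 1 ng/mL. Secreted IL-8 (THP-1) and IL-12 (BMDC) in the supernatant were measured by ELISA.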
In general terms: An ELISA detects its analyte on a solid surface through an enzyme-linked reagent.

Data set [2] addresses T1, Nuclear factor NF-kappa-B complex (Homo sapiens) (UniProt Q00653+P19838+Q04206). The data set can be described thus: Activation of NF-kappaB in human THP1-Blue NF-kappaB cells co-expressing NFkappaB-inducible SEAP assessed as increase in SEAP activity at 5 uM measured after 20 hrs by quanti-blue based colorimetric assay relative to control. As to conditions: filed as activator. It counts as cell-based. The method in brief: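 THP1-Blue NF-κB reporter cells plated at 10^5/well in RPMI with 10% FBS, penicillin/streptomycin and Normocin. Compound added at 5 μM final (0.5% DMSO), then incubated 20 h. Secreted SEAP in the supernatant was read colorimetrically with QuantiBlue at 630 nm. Two-point normalization set vehicle (0.5% DMSO) as 100% and a reference activator as 200%.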

The target in data set [3] is T1, Nuclear factor NF-kappa-B complex (Homo sapiens). In words: Activation of NF-kappaB in human THP-1 cells assessed as increase in IL-8 production in the presence of LPS at 5 uM measured by ELISA relative to control. It counts as cell-based. The settings on record: filed as activator. An outline of the steps:
as §1

The subject of data set [4] is BMDC. In words: Activation of NF-kappaB in mouse BMDC cells assessed as enhanced IL-12 production at 5 uM measured by ELISA relative to control. It counts as cell-based. The method in brief:
as §1

Data set [5] deals with THP-1. In words: Cytotoxicity against human THP-1 cells assessed as cell viability at 5 uM measured after 18 hrs by MTT assay relative to control. It counts as cell-based. As to conditions: thp-1, 18 h. An outline of the steps: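 THP-1 cells were plated at 10^5/well in RPMI with 10% FBS and penicillin/streptomycin, then given compound at 5 μM final (0.5% DMSO) for 18 h. MTT at 0.5 mg/mL was added for 4–6 h, followed by SDS/HCl lysis buffer overnight. Absorbance was read at 570 nm against a 650 nm reference. Viability was normalized to DMSO as 100%.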

Data set [6] is filed under the species Mus musculus. The data set can be described thus: Co-adjuvanticity in MPLA/OVA-immunized BALB/c mouse assessed as increase in ovalbumin specific IgG production at 50 nmol treated on day 0 and 21 measured after 28 days by ELISA. It counts as functional, organism-based. The settings on record: time 28.0 day. The method in brief:
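BALB/c mice aged 7–9 weeks, n=5 per group, were injected into the gastrocnemius muscle on days 0 and 21. Mice were bled on day 28 and OVA-specific IgG titers measured by ELISA. Groups were compared with one-way ANOVA and Dunnett's post hoc test.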

Calls of active or inactive are those of the source. The calls are words filed in the database; no cut-off is given here.

T1 sequence (P19838 whole entry, looked up): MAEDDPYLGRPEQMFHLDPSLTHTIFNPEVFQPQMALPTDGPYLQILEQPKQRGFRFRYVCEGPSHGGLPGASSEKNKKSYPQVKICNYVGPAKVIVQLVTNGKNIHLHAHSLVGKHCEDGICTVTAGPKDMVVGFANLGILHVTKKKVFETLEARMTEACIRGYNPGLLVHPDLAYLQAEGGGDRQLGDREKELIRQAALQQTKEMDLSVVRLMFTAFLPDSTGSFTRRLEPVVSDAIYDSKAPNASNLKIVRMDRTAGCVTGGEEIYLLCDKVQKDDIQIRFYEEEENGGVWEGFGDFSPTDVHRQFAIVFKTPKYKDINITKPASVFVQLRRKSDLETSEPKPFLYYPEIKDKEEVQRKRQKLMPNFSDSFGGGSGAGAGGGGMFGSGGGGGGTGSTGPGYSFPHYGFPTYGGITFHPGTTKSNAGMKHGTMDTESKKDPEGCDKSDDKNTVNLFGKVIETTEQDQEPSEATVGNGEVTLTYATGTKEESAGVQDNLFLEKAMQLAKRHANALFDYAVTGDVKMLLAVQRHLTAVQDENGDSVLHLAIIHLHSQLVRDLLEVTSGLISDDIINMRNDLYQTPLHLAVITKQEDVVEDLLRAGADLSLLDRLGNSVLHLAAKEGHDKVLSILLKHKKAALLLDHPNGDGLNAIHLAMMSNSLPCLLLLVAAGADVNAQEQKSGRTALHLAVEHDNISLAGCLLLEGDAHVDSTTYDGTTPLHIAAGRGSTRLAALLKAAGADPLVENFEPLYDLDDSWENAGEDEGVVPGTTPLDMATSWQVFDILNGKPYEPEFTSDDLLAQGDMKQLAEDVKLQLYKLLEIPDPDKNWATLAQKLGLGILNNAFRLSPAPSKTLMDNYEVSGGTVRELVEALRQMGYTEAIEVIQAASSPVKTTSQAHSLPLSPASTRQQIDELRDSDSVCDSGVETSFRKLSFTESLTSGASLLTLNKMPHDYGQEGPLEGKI
T1 sequence (Q00653 whole entry, looked up): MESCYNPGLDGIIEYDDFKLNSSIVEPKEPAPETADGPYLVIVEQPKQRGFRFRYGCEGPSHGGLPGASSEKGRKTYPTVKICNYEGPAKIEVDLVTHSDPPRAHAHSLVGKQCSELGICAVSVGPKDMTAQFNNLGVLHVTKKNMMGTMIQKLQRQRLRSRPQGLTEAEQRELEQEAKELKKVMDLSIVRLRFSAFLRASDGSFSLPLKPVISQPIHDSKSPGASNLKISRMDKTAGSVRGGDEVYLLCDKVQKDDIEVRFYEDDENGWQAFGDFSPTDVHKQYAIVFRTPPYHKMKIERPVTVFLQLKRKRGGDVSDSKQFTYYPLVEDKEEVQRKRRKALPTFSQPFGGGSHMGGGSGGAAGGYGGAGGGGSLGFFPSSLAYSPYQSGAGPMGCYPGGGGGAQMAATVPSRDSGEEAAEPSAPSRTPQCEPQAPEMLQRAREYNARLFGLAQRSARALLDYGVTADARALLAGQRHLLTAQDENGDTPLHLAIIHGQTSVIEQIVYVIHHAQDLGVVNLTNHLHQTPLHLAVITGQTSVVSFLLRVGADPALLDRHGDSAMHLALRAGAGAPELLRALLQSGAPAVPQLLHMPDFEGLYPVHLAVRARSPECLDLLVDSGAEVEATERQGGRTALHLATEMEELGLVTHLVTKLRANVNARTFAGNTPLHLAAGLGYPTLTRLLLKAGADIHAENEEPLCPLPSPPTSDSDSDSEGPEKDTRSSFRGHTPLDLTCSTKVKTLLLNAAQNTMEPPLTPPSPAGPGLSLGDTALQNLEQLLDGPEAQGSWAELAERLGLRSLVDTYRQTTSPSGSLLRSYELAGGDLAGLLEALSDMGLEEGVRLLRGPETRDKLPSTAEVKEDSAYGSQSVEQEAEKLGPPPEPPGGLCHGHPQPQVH
T1 sequence (Q04206 whole entry, looked up): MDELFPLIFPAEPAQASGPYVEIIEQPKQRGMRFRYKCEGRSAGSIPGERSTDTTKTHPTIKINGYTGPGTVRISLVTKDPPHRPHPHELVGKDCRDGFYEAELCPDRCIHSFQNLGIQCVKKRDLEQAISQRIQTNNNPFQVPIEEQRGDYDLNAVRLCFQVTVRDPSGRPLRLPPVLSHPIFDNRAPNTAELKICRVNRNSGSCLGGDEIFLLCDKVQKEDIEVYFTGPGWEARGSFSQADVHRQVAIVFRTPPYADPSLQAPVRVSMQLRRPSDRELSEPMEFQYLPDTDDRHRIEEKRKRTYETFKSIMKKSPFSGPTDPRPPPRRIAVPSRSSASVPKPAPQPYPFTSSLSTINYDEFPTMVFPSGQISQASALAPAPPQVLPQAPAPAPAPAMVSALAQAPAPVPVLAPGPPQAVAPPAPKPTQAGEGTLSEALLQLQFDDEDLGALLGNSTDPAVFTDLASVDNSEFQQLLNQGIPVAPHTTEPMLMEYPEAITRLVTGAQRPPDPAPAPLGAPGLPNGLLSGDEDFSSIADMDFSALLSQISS

Consider `Cc1ccc(C)c(-c2csc(NC(=O)c3ccc(S(=O)(=O)N4CCCCC4)cc3)n2)c1`, for which the result in data set [1] and in data set [3] was Active. Moreover, the Activity in data set [2] is 200%; in data set [5], 103%. Also, the outcome in data set [4] was inactive.

Regarding `Cc1ccc(Br)c(-c2csc(NC(=O)c3ccc(S(=O)(=O)N4CCCCC4)cc3)n2)c1`, the outcome in data set [1] and in data set [3] was Active. Further, the Activity in data set [2] was 254%; in data set [5] it was 98%. In addition, the result in data set [4] was inactive.

In the case of `CCCC#Cc1sc(NC(=O)c2ccc(S(=O)(=O)N3CCCCC3)cc2)nc1-c1cc(C)ccc1C`, the result in data set [1], in data set [6] and in data set [3] was Active. Moreover, the values for the Activity in data set [2] and in data set [5] were 393% and 106%, respectively. Besides, the result in data set [4] was inactive.

On to `CCCC1CCN(S(=O)(=O)c2ccc(C(=O)Nc3nc(-c4cc(C)ccc4C)cs3)cc2)CC1`, for which the result in data set [1], in data set [6] and in data set [3] was Active. The results for the Activity in data set [2] and in data set [5] were 517% and 111%, respectively. For the same molecule, the outcome in data set [4] was inactive.

`Cc1ccc(C)c(-c2csc(NC(=O)c3ccc(S(=O)(=O)N4CCNCC4)cc3)n2)c1`: the Activity in data set [2] turned out to be 101%; in data set [5], 121%.

With `Cc1ccc(C)c(-c2csc(C(=O)Nc3ccc(S(=O)(=O)N4CCCCC4)cc3)n2)c1`, the Activity in data set [2] was 99%; in data set [5], 91%.

For the molecule `Cc1ccc(C)c(-c2csc(NC(=O)c3ccc(S(=O)(=O)N4CCCCC4)c(N)c3)n2)c1`, the Activity in data set [2] worked out at 125%; in data set [5], 92%.

`Cc1ccc(C)c(Cc2csc(NC(=O)c3ccc(S(=O)(=O)N4CCCCC4)cc3)n2)c1`: the figures for the Activity in data set [2] and in data set [5] were 101% and 100%, respectively.

As for `Cc1ccc(C)c(-c2csc(NC(=O)c3ccc(S(=O)(=O)N4CCCCC4)cc3Cl)n2)c1`, the results for the Activity in data set [2] and in data set [5] were 127% and 87%, respectively.

For the molecule `CCCCc1sc(NC(=O)c2ccc(S(=O)(=O)N3CCCCC3)cc2)nc1-c1cc(C)ccc1C`, the Activity in data set [2] came out at 109%; in data set [5] it was 129%.

Turning to `C#Cc1sc(NC(=O)c2ccc(S(=O)(=O)N3CCCCC3)cc2)nc1-c1cc(C)ccc1C`, the Activity was 118% in data set [2] and 111% in data set [5].

As to `CCCN(CC)S(=O)(=O)c1ccc(C(=O)Nc2nc(-c3cc(C)ccc3C)cs2)cc1`, the results for the Activity in data set [2] and in data set [5] were 183% and 104%, respectively.

As to `Cc1ccc2c(c1)-c1nc(NC(=O)c3ccc(S(=O)(=O)N4CCCCC4)cc3)sc1CC2`, the Activity in data set [2] was 114%; in data set [5] it was 95%.

For `Cc1ccc(C)c(-c2csc(NC(=O)c3ccc(S(=O)(=O)N4CCCCC4)s3)n2)c1`, the Activity in data set [2] stood at 103%; in data set [5], 97%.

As for `CCCCCc1sc(NC(=O)c2ccc(S(=O)(=O)N3CCCCC3)cc2)nc1-c1cc(C)ccc1C`, the Activity amounted to 117% in data set [2] and 108% in data set [5].
